Source: the EternaBench riboswitch data

Tested on: MS2 coat protein
Assay: apparent Kd, MS2 coat protein; higher = weaker binding; RNA-MaP array; FMN 200 µM where present
Summary of the method: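 Designs were transcribed by stalled E. coli RNA polymerase on Illumina sequencing-chip clusters. They were titrated with SNAP-549-labelled MS2 coat protein from 0.7 or 1.5 nM, doubling to 3 µM, in 100 mM Tris-HCl pH 7.5, 80 mM KCl, 4 mM MgCl2, BSA, DTT, yeast tRNA and Tween-20, without and then with constant ligand. The apparent Kd is the median of filtered per-cluster fits after normalisation of green signal to red-channel RNA signal and control-cluster median Fmax.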

[1] = designed as: OFF switch for flavin mononucleotide, no ligand
[2] = ligand present: flavin mononucleotide, designed as: OFF switch for flavin mononucleotide
[3] = designed as: ON switch for flavin mononucleotide, no ligand
[4] = ligand present: flavin mononucleotide, designed as: ON switch for flavin mononucleotide

Sequence	apparent Kd [1] [nM]	apparent Kd [2] [nM]	apparent Kd [3] [nM]	apparent Kd [4] [nM]
UUGCUCAAUUGGGCAGGAACCUCACAUGAGGAUCACCCAUGUCAGGAUAUCCUAGUUUGGACGUAGGAGAAGGGACAGAGUAUC	157	152	–	–
AAAGUCGGAAGAUAAUAAUGAAUACAUGAGGAUCACCCAUGUAAGGAUAUGCAGUGGAAUACACUGCAGAAGGUACAAACCGAC	14.7	19.8	–	–
UGGUACAUGGGAGGAUAUCCUCAAGAGACAUGAGGAUCACCCAUGUAUUAUAAGCCGAAAGGCAUGGAGAAGGCCCAUGUACCU	–	–	75.4	19.5
ACAUGAGGAUCACCCAUGUAUUUGUAGGAUAUACUGUAUUGUUUAUUACUCUAAUUAAUAUGUUUGUAGAAGGACAUUGCAUGA	8.39	9.86	–	–
ACUAGAUGAGGAUAUGCACAUUUUAGUGUUCCUCUAGAUUAACAUGAGGAUCACCCAUGUAGAAGGCGUCAAUU	45.7	64.8	–	–
UACAGCUCGACAGGAUAUACAUCACUGCUUCGGCAGUGUAUCUUAAUAACAUGAGGAUCACCCAUGUAGAAGGGUCGAGCUGUA	18.1	32.8	–	–
AAGUAACAUGAGGAUCACCCAUGUGAGGUGAGCGUAGGAUAUCGAGGAGGAAGGGUGGAGCGAGAAGGACGAGAGG	–	–	362	360
UGUGCGUAUGUGAGGAUAUGCUGGUCCUUGGAUCGGCAGAAGGCACAUGAGGAUCACCCAUGUGGUGUCGUUCU	389	24.8	–	–
CAACUGUGAGGAUAUGGUGAGUAGUGCCUGAGCGCUGCUCACCAGAAGGCACAUGAGGAUCACCCAUGUAUAAC	42.9	176	–	–
GCAACGCCUGACAUGAGGAUCACCCAUGUUAGAUUGUUAUGUCAGGAUAUUGUCGCGAAACGUGAUGAGAAGGGAUAUGUUGCU	–	–	815	53.9
UGCCGUUUAGGAUAUACAUGAGGAUCACCCAUGUGACAAACAUAUUUUACAAAACCAUGUAGAAGGAAACGGCA	97.4	468	–	–
UCAGGCUUCGAGAAGGACAUGAAUCGUAGCAUUGCUACGAUCAUAGAUACAUGAGGAUCACCCAUGUAGGAUAUCGGAGUCUGC	5.8	5.87	–	–
GCGAUUUUGUAGAAGGUACGUGAUUAGUCAAAGUAAGGAUAUACUGACAUGAGGAUCACCCAUGUAUUAAUAGUUAACAGUCGC	–	–	94.6	23.1
CUAGACAGAUCAGGAUAUCAUCGCAUGGUGCAUCCCUGUGAUUACAUGAGGAUCACCCAUGUGCAUGAGAAGGGAUUACUAUGU	46.5	13.1	–	–
CUGCUUCCCAGUUUGGUUAUUUAUACAGAAGGCCAUUCACAUGAGGAUCACCCAUGUCAAGUAAUGGAGGAUAUGUUAUUGUCG	–	–	6.64	4.65
AUCAGCUCGUCAGGAUAUACGUCACUGCGUCAGCAGUGUGGUCAGAUCACAUGAGGAUCACCCAUGUAGAAGGGACGAGCUGAU	28.6	549	–	–
UGGUACUAGGGAGGAUAUGGGAAGAUACAUGAGGAUCACCCAUGUUUAAGAAUGCCGAGAGGCAACUAGAAGGCCCUAGUAGCU	–	–	539	19.9
CGAUAGGACAGAGGAUAUACACAUGAGGAUCACCCAUGUGAUUUCGGCGCGAAAGCGCCAAACAUGUAGAAGGCUGUCCUAUCG	11.3	4.89	–	–
UAAGACUAGCAUUGGUAUCUCCACAUGAGGAUCACCCAUGUCUAGGAUAUGAGCAGCAAAGCUGCUUAGAAGGAGACGCUAGUC	8.47	12.6	–	–
GGUCGUCCCAUUAACAUGAGGAUCACCCAUGUCAAAAGACAUGAGGAUAUGGUACCUAAUUGGUACCAGAAGGCAUGGACGACC	–	–	1210	115
AAUAGGCGAGGAUAUACAUGAGGAUCACCCAUGUAAGUAAGCCUGGCUGAAACUAAAUGUAGAAGGCGCAAUAA	14.3	43.1	–	–
GUAGCAUUGAGAGGAUAUCCAUACCGGAAACGGACAUGAGGAUCACCCAUGUGGCGAAAGCCAUGGGAGAAGGCUCUAUGUUAC	–	–	11.1	4.96
GUUUUCGCAUGAGGAUAUGCUCGCAAUUCAAGAGCAGAAGGUAUGUCUAUAGACAUGAGGAUCACCCAUGUAUUUAUCAUUGAA	–	–	218	58.7
UGUGUGUGUGCAGGAUAUUUAAGAAGAACAUGAGGAUCACCCAUGUGAGGAUCACCCAUGUAAAAGGAGAAGGGCAGUGUGUGU	754	728	–	–

Sequence	apparent Kd [1] [nM]	apparent Kd [2] [nM]	apparent Kd [3] [nM]	apparent Kd [4] [nM]
ACAUGAGGAUCACCCAUGUUAAGCGAGGAUAUUUCACUGCACAUGAGGUUCGCCCAUGUCCUGCGGAAGAAGGUGCAAAUAAUU	–	–	48.1	23.4
GGGCGACAUGAGGAUCACCCAUGUAACCUAAACGAAGGAUAUGGGCCUGAACGUCCAGGACCAGAAGGUCGGAAAU	–	–	23.6	17.9
GUAGCAUAAUUAGGAUAUUCAGCGAAUAGAUUGACAUGAGGAUCACCCAUGUGGCGAAAGCCGAGGGAGAAGGGAUAAUGCUAC	–	–	157	61.1
GUACAGAAGGAGAAGGGCUAGGAGGUCCAGCUUAUGUGUGUUGCAACAUGAGGAUCACCCAUGUAGCAGGAUAUCCUUUGUACA	41.1	440	–	–
CUGCGGUAGGAGAAGGACGGCGGGUUCUUUUCAUACAUGAGGAUCACCCAUGUAGGAUAUCCUACCUCAGGCGGCCUACUACAG	7.68	10.9	–	–
CAUAACUUUGAUCUCUCCUACAUGAGGAUCACCCAUGUUGAGAGAAGGAGGCGGCGGAGUGCCGCCUAGGAUAUCUGAAGGGUC	6.06	7.35	–	–
CCAUGGUGGGCAGGAUAUCGUCCAGCUUGCGGACGAGAAGGGCUCAAACAUGAGGAUCACCCAUGUGAAGAGCGGGUUGUCCAA	24.6	146	–	–
GGUAGCAACACAGGAUAUGCUAUCCUUUGGGUAGCAGAAGGGUGAAACAUGAGGAUCACCCAUGUGCUGCCAGGGCGUGAGCCC	–	–	1800	136
CAUUAAUUCAUUAUAGUAAUUAUACAGGAUAUGUUACAUGAGGAUCACCCAUGUAUUCUUGGUAAACAGAAGGGUAUUUCUAGU	7.35	9.31	–	–
CAGUUCUGAGGAUAUCCAUCCUCCUACAUGAGGAUCACCCAUGUUUCCCUCUGGGUUUUCGGAGAAGGCAGUUAUC	299	547	–	–
GCUGACGAUGUAGGAUAUCUCGACGAUAAGUCGAGAGAAGGACAUGAGGAUCACCCAUGUAAAACUCCGUCAGCGAGGAAACUC	16.3	17.8	–	–
UAGGGCGAGUUAUGUACAAGAUACAUGAGGAUCACCCAUGUGUAGGAUAUGACCCUCAUCGCUGGUCAGAAGGGCACGAGAAUC	234	314	–	–
AAACACGGACAUGAGGAUCACCCAUGUGGCGAAAGCCUUGGGAGAAGGCCGAUUGCAAAGCAAUCGGAGGAUAUUCAUACCGUG	–	–	1250	57
AAAAGCUCAGGAUAUACGGUCUGUUGUUGAAAAAGUAAAAAACAUGAGGAUCACCCAUGUAGAAGGGAGCGAAA	67.3	159	–	–
UCUGCAUAGUCAGGAUAUGCAAAGUAAUGUAUGGAAACAUACAUUACAACAUGAGGAUCACCCAUGUAGAAGGGACUGUGCAGA	14	13	–	–
UGGACUGGGCAGAAGGGACAUGAGGAUCACCCAUGUCUUGGGCUACUUCAGUCAGGAUAUGCCCAUUAAAUAUCCGUGCAUCAA	14.9	73.3	–	–
AAUCAACGAAUACCAGGGCAUUAAUGAGAAGGCCAAUCACAUGAGGAUCACCCAUGUACGAGAGUGGAGGAUAUCAGUGGGCCG	–	–	111	11.3
AGAUACAACCAGAAGGACAUGAGGAUCACCCAUGUAGGAUAUGGGUUACACGUUCCUGUGAAUUGUAACGACGCUACGUAGAGU	–	–	178	15
CAACGUGGAGGAUAUUAGCGAGACAACAUGAGGAUCACCCAUGUGGUACUCAUCUCCUCCUGAGAAGGCUACGCCC	11.8	12.3	–	–
UAUGUAUUCGUAGGAUAUCCGUCGCCACCGUGUGGAGAAGGACGAACAUGAGGAUCACCCAUGUAUCAUGGUGUAGACACUUUU	98.4	154	–	–
GGUGAGUGAGGAUAUCCAGGUCCUGACAUGAGGAUCACCCAUGUAUACGUCACGUGCGGAGGAGAAGGCACAAUAA	91.1	297	–	–
GCAGCUUGGCAGAAGGCCUAGGUGGCGGACCUAGGAGGAUAUGCUACAUGAGGAUCACCCAUGUGGGUGGGAGAAUCCUAGGAG	133	132	–	–
AGAUGACAAGGAUAUACUCGGGAUGCUAGUCGCGAAGAAGCACAUGAGGAUCACCCAUGUAGAAGGUGUAAGAA	122	128	–	–
